Measured values published in ChEMBL document CHEMBL4118256, “Second Generation of Mannich Base-Type Derivatives with in Vivo Activity against Trypanosoma cruzi” (J Med Chem, 2018).
pIC50: −log10 of the molar value.

What was measured:
[1] = system: Trypanosoma cruzi; assay: Trypanocidal activity against Trypanosoma cruzi TINF/CH/1956/Tulahuen DTU 6 epimastigotes after 48 hrs by resazurin dye based assay; assay type: functional, organism-based; conditions: TINF/CH/1956/Tulahuen DTU 6, 48 h
Procedure, shortened: (§1)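 Exponential-phase epimastigotes were seeded at 5×10^5 mL^-1 with compounds at 100–0.2 µM (DMSO 0.01% v/v) at 28 °C. After 48 h, resazurin was added for another 24 h. SDS was then added and absorbance read at 570 and 600 nm.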

[2] = Selectivity index, ratio of IC50 for African green monkey Vero cells to IC50 for Trypanosoma cruzi IRHOD/CO/2008/SN3 DTU 1 amastigotes infected in African green monkey Vero cells; assay type: toxicity; conditions: read-out: Ratio IC50
Procedure, shortened: (§2)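 SI is Vero IC50 divided by the IC50 for the stated parasite form. For Vero cytotoxicity, cells were seeded at 1.25×10^4 mL^-1 with compounds at 1000–1 µM, incubated 48 h, then given resazurin for a further 24 h (72 h total), with absorbance read at 570/600 nm. Triplicate, four determinations.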

[3] = Selectivity index, ratio of IC50 for African green monkey Vero cells to IC50 for Trypanosoma cruzi MHOM/Pe/2011/Arequipa DTU 5 epimastigotes; assay type: toxicity; conditions: read-out: Ratio IC50; procedure, shortened: as §2
[4] = system: Vero; assay: Cytotoxicity against African green monkey Vero cells assessed as reduction in cell viability after 72 hrs by resazurin dye based assay; conditions: Chlorocebus sabaeus
Procedure, shortened: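 Vero monkey kidney cells grown at 37 °C, 5 % CO2, in RPMI with 10 % heat-inactivated FBS. Seeded at 1.25 × 10^4 mL-1 with compound at 1000 to 1 µM (DMSO 0.01 % v/v). After 48 h, resazurin added for a further 24 h, then SDS. Absorbance read at 570/600 nm. IC50 from triplicates in four separate determinations.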

[5] = system: Trypanosoma cruzi; assay: Trypanocidal activity against Trypanosoma cruzi IRHOD/CO/2008/SN3 DTU 1 epimastigotes after 48 hrs by resazurin dye based assay; assay type: functional, organism-based; conditions: IRHOD/CO/2008/SN3 DTU 1, 48 h; procedure, shortened: as §1
[6] = system: Trypanosoma cruzi; assay: Trypanocidal activity against Trypanosoma cruzi IRHOD/CO/2008/SN3 DTU 1 trypamastigotes derived from infected Balb/c albino mouse after 24 hrs by resazurin dye based assay; assay type: functional, organism-based; conditions: IRHOD/CO/2008/SN3 DTU 1, 24 h
Procedure, shortened: (§3)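 Bloodstream trypomastigotes taken from mice at peak parasitaemia were seeded at 2×10^6 mL^-1 in RPMI with 10% FBS. Compounds were added at 50–0.2 µM and incubated 24 h at 37 °C, 5% CO2, then with resazurin for 4 h. SDS was added and absorbance read at 570/600 nm. IC50 was fitted; triplicate, four separate determinations.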

[7] = system: Trypanosoma cruzi; assay: Trypanocidal activity against Trypanosoma cruzi IRHOD/CO/2008/SN3 DTU 1 amastigotes infected in African green monkey Vero cells after 72 hrs by Giemsa-staining based microscopic assay; assay type: functional, organism-based; conditions: IRHOD/CO/2008/SN3 DTU 1, Vero
Procedure, shortened: (§4)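 Vero cells were seeded at 1×10^4/well on coverslips. After 24 h they were infected with culture-derived trypomastigotes (MOI 1:10, 24 h), then washed. Compounds were added at 100–0.2 µM (DMSO 0.01% v/v) for 72 h at 37 °C, 5% CO2. Slides were methanol-fixed and Giemsa-stained; amastigotes and infected cells were counted over 500 host cells. IC50 was derived by curve fitting; triplicate wells, four separate determinations.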

[8] = Selectivity index, ratio of IC50 for African green monkey Vero cells to IC50 for Trypanosoma cruzi TINF/CH/1956/Tulahuen DTU 6 epimastigotes; assay type: toxicity; conditions: read-out: Ratio IC50; procedure, shortened: as §2
[9] = Selectivity index, ratio of IC50 for African green monkey Vero cells to IC50 for Trypanosoma cruzi IRHOD/CO/2008/SN3 DTU 1 epimastigotes; assay type: toxicity; conditions: read-out: Ratio IC50; procedure, shortened: as §2
[10] = Selectivity index, ratio of IC50 for African green monkey Vero cells to IC50 for Trypanosoma cruzi IRHOD/CO/2008/SN3 DTU 1 trypamastigotes derived from infected Balb/c albino mouse; assay type: toxicity; conditions: read-out: Ratio IC50; procedure, shortened: as §2
[11] = system: Trypanosoma cruzi; assay: Trypanocidal activity against Trypanosoma cruzi MHOM/Pe/2011/Arequipa DTU 5 epimastigotes after 48 hrs by resazurin dye based assay; assay type: functional, organism-based; conditions: MHOM/Pe/2011/Arequipa DTU 5, 48 h; procedure, shortened: as §1
[12] = system: Trypanosoma cruzi; assay: Trypanocidal activity against Trypanosoma cruzi TINF/CH/1956/Tulahuen DTU 6 amastigotes infected in African green monkey Vero cells after 72 hrs by Giemsa-staining based microscopic assay; assay type: functional, organism-based; conditions: TINF/CH/1956/Tulahuen DTU 6, Vero; procedure, shortened: as §4
[13] = system: Trypanosoma cruzi; assay: Trypanocidal activity against Trypanosoma cruzi TINF/CH/1956/Tulahuen DTU 6 trypamastigotes derived from infected Balb/c albino mouse after 24 hrs by resazurin dye based assay; assay type: functional, organism-based; conditions: TINF/CH/1956/Tulahuen DTU 6, 24 h; procedure, shortened: as §3
[14] = Selectivity index, ratio of IC50 for African green monkey Vero cells to IC50 for Trypanosoma cruzi TINF/CH/1956/Tulahuen DTU 6 amastigotes infected in African green monkey Vero cells; assay type: toxicity; conditions: read-out: Ratio IC50; procedure, shortened: as §2
[15] = Selectivity index, ratio of IC50 for African green monkey Vero cells to IC50 for Trypanosoma cruzi TINF/CH/1956/Tulahuen DTU 6 trypamastigotes derived from infected Balb/c albino mouse; assay type: toxicity; conditions: read-out: Ratio IC50; procedure, shortened: as §2
[16] = Selectivity index, ratio of IC50 for African green monkey Vero cells to IC50 for Trypanosoma cruzi MHOM/Pe/2011/Arequipa DTU 5 trypamastigotes derived from infected Balb/c albino mouse; assay type: toxicity; conditions: read-out: Ratio IC50; procedure, shortened: as §2
[17] = Selectivity index, ratio of IC50 for African green monkey Vero cells to IC50 for Trypanosoma cruzi MHOM/Pe/2011/Arequipa DTU 5 amastigotes infected in African green monkey Vero cells; assay type: toxicity; conditions: read-out: Ratio IC50; procedure, shortened: as §2
[18] = system: Trypanosoma cruzi; assay: Trypanocidal activity against Trypanosoma cruzi MHOM/Pe/2011/Arequipa DTU 5 amastigotes infected in African green monkey Vero cells after 72 hrs by Giemsa-staining based microscopic assay; assay type: functional, organism-based; conditions: MHOM/Pe/2011/Arequipa DTU 5, Vero; procedure, shortened: as §4
[19] = system: Trypanosoma cruzi; assay: Trypanocidal activity against Trypanosoma cruzi MHOM/Pe/2011/Arequipa DTU 5 trypamastigotes derived from infected Balb/c albino mouse after 24 hrs by resazurin dye based assay; assay type: functional, organism-based; conditions: MHOM/Pe/2011/Arequipa DTU 5, 24 h; procedure, shortened: as §3

Compound | pIC50 [1] | selectivity ratio [2] | selectivity ratio [3] | pIC50 [4] | pIC50 [5] | pIC50 [6] | pIC50 [7] | selectivity ratio [8] | selectivity ratio [9] | selectivity ratio [10] | pIC50 [11] | pIC50 [12] | pIC50 [13] | selectivity ratio [14] | selectivity ratio [15] | selectivity ratio [16] | selectivity ratio [17] | pIC50 [18] | pIC50 [19]
Cc1ccc(C(=O)CCN2CCN(c3ccc([N+](=O)[O-])cc3)CC2)cc1 | 4.34 | 9.8 | 8.3 | 3.63 | 4.74 | 4.60 | 4.62 | 5.1 | 12.9 | 9.3 | 4.55 | – | – | – | – | – | – | – | –
O=C(CCN1CCN(c2ccc([N+](=O)[O-])cc2)CC1)c1ccc(F)c(Br)c1 | 4.72 | – | 7 | 3.59 | 4.43 | – | – | 13.4 | 6.8 | – | 4.44 | 4.41 | 4.49 | 6.6 | 8 | – | – | – | –
O=C(CCN1CCN(c2ccc(F)cc2)CC1)c1ccc(F)c(F)c1 | 4.18 | 7.5 | 18 | 3.41 | 4.42 | 4.37 | 4.29 | 5.9 | 10.3 | 9.1 | 4.67 | – | – | – | – | 12.2 | 13.6 | 4.55 | 4.50
O=C(CCN1CCN(c2ccc([N+](=O)[O-])cc2)CC1)c1ccc(C(F)(F)F)cc1 | 4.82 | – | 5.6 | 4.12 | 4.70 | – | – | 5 | 3.8 | – | 4.87 | – | – | – | – | – | – | – | –
O=C(CCN1CCN(c2ccc([N+](=O)[O-])cc2)CC1)c1ccc(OC(F)(F)F)cc1 | 4.28 | – | 2.3 | 4.03 | 4.02 | – | – | 1.8 | 1 | – | 4.39 | – | – | – | – | – | – | – | –
O=C(CCN1CCN(c2ccc(F)cc2)CC1)c1ccc(Br)cc1 | 4.31 | – | 4.4 | 4.00 | 4.25 | – | – | 2 | 1.8 | – | 4.65 | – | – | – | – | – | – | – | –
Cc1ccc(C(=O)CCN2CCN(c3ccc(F)cc3)CC2)cc1 | 4.60 | – | 1.3 | 4.26 | 4.10 | – | – | 2.2 | 0.7 | – | 4.36 | – | – | – | – | – | – | – | –
O=C(CCN1CCN(c2ccc(C(F)(F)F)cc2)CC1)c1ccc(C(F)(F)F)cc1 | 4.37 | – | 2 | 4.31 | 4.46 | – | – | 1.1 | 1.4 | – | 4.61 | – | – | – | – | – | – | – | –
O=C(CCN1CCN(c2ccc(Cl)cc2)CC1)c1ccc(Cl)c(F)c1 | 4.26 | – | 4.2 | 3.76 | 4.29 | – | – | 3.2 | 3.4 | – | 4.38 | – | – | – | – | – | – | – | –
O=C(CCN1CCN(c2ccc(F)cc2)CC1)c1ccc(F)c(Cl)c1 | 4.43 | – | 7.3 | 3.73 | 4.38 | – | – | 5 | 4.5 | – | 4.60 | – | – | – | – | – | – | – | –
O=C(CCN1CCN(c2ccc([N+](=O)[O-])cc2)CC1)c1ccc(F)c(Cl)c1 | 4.38 | – | 3.4 | 3.94 | 4.29 | – | – | 2.8 | 2.3 | – | 4.47 | – | – | – | – | – | – | – | –
COc1ccc(C(=O)CCN2CCN(c3ccc(C(F)(F)F)cc3)CC2)cc1OC | 4.47 | – | 4.1 | 3.62 | 4.56 | – | – | 7.2 | 8.7 | – | 4.23 | – | – | – | – | – | – | – | –
